Test results as given in ChEMBL document CHEMBL4346663, “N-Cinnamoylanthranilates as human TRPA1 modulators: Structure-activity relationships and channel binding sites” (Eur J Med Chem, 2019).
Calls of active or inactive are those of the source. No cut-off for these calls is given here.

Legend:
[1] = Dissociation constant, pKa of the compound at pH 7.4; format: physicochemical
[2] = target: T1, Transient receptor potential cation channel subfamily M member 8 (Homo sapiens, UniProt Q7Z2W7); assay: Agonist activity at human TRPM8 expressed in HEK293 cells assessed as increase in calcium influx at 100 uM by Fluo-4-AM dye based fluorescence assay relative to calcimycin; format: cell-based
Method in brief: (§1)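 Stably transfected hTRPA1- or hTRPM8-HEK293 cells on poly-D-lysine plates for 48 h, loaded with Fluo-4AM (2 µM, 45 min, dark, room temperature), in isotonic HEPES buffer pH 7.4. FlexStation 240 s run: 20 s baseline, compound added, calcimycin added at 180 s. ΔRFU expressed as % calcimycin, DMSO-subtracted. Screening N = 3. Dose-response curves fitted for logEC50 (N = 3 in duplicate or triplicate).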
Target sequence in this assay (Q7Z2W7 whole entry, looked up): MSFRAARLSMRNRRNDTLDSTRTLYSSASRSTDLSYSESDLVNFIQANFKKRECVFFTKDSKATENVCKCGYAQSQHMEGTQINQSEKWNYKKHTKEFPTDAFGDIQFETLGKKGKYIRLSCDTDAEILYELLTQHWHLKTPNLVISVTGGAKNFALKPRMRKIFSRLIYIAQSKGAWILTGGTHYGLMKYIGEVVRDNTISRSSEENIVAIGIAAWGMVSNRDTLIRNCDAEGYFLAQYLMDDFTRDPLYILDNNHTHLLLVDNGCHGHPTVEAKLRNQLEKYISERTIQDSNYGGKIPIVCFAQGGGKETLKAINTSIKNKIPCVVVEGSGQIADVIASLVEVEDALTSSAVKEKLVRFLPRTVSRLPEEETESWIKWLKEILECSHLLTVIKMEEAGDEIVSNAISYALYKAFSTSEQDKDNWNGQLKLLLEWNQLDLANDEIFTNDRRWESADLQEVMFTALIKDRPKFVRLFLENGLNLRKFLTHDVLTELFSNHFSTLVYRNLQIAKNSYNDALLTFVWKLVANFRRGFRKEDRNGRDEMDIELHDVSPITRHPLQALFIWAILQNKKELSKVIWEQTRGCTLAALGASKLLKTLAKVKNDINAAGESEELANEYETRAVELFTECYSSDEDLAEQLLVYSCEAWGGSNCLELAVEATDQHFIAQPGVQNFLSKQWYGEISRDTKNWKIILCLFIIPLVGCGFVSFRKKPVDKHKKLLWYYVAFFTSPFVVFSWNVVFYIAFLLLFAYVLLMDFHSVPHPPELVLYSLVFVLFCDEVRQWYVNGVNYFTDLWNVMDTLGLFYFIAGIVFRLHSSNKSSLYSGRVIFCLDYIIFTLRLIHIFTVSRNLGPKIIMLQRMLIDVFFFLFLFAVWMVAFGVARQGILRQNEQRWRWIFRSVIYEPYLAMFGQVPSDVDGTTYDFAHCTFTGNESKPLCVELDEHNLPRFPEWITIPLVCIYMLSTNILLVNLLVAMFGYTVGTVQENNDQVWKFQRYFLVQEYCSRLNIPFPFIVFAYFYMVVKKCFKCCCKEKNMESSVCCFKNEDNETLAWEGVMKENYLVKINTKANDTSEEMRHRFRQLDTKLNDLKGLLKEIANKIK

[3] = target: T2, Transient receptor potential cation channel subfamily A member 1 (Homo sapiens, UniProt O75762); assay: Agonist activity at human TRPA1 expressed in HEK293 cells assessed as increase in calcium influx at 3 uM by Fluo-4-AM dye based fluorescence assay relative to calcimycin; format: cell-based; method in brief: as §1
[4] = target: T1, Transient receptor potential cation channel subfamily M member 8; assay: Antagonist activity at human TRPM8 expressed in HEK293 cells assessed as increase in calcium influx at 3 uM incubated for 10 mins prior to WS5 challenge by Fluo-4-AM dye based fluorescence assay relative to WS5; format: cell-based; parameters: scale not given: the % may be the effect or the level left
Method in brief: (§2)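 hTRPM8-HEK293 cells loaded with Fluo-4AM (2 µM, 45 min). Test compound pre-incubated 10 min before WS5 standard agonist. FlexStation fluorescence at 485/538 nm. ΔRFU given as % of WS5 response after DMSO vehicle subtraction. N = 3. IC50 from dose-response curves.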
Target sequence in this assay (Q7Z2W7 whole entry, looked up): as above

[5] = system: Transient receptor potential cation channel subfamily A member 1 (Homo sapiens), O75762 [F909A]; assay: Agonist activity at human TRPA1 Phe909Ala mutant expressed in HEK293 cells assessed as Ca2+ influx at 100 uM by fluorescence assay; format: cell-based
Method in brief: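 HEK293 cells stably expressing hTRPA1 point mutants, made by FuGENE 6 transfection, G418 (0.5 mg ml-1) selection and single-cell cloning, grown in DMEM with 25 mM HEPES, 10% FBS and geneticin. Ca2+ influx was read by Fluo dye fluorescence at room temperature, with calcimycin added at the end. Response was ΔRFU as % of calcimycin, with the DMSO vehicle subtracted.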

[6] = target: T2, Transient receptor potential cation channel subfamily A member 1; assay: Agonist activity at human TRPA1 expressed in HEK293 cells assessed as increase in calcium influx by Fluo-4-AM dye based fluorescence assay; format: cell-based; settings: read-out: EC50; method in brief: as §1
[7] = system: Transient receptor potential cation channel subfamily A member 1 (Homo sapiens), O75762 [F909A]; assay: Agonist activity at human TRPA1 Phe909Ala mutant expressed in HEK293 cells assessed as Ca2+ influx at 30 uM by fluorescence assay; format: cell-based
Method in brief: (§3)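 HEK293 cells stably expressing hTRPA1 point mutants (C621A, F909A or F944A), single-cell cloned under G418 selection. Cells plated on poly-D-lysine for 48 h, loaded with Fluo-4AM 2 µM for 45 min at room temperature. FlexStation read (ex 485/em 538 nm): 20 s baseline, compound added, calcimycin added at 180 s. Response expressed as % calcimycin from ΔRFU, vehicle-subtracted, and compared with wild-type hTRPA1 cells.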

[8] = system: Transient receptor potential cation channel subfamily A member 1 (Homo sapiens), O75762 [F944A]; assay: Agonist activity at human TRPA1 Phe944Ala mutant expressed in HEK293 cells assessed as Ca2+ influx at 30 uM by fluorescence assay; format: cell-based; method in brief: as §3
[9] = target: T2, Transient receptor potential cation channel subfamily A member 1; assay: Agonist activity at human TRPA1 expressed in HEK293 cells assessed as increase in calcium influx at 30 uM by Fluo-4-AM dye based fluorescence assay relative to calcimycin; format: cell-based; method in brief: as §1
[10] = target: T2, Transient receptor potential cation channel subfamily A member 1; assay: Antagonist activity at human TRPA1 expressed in HEK293 cells assessed as inhibition of CA-induced increase in calcium influx incubated for 10 mins prior to CA addition by Fluo-4-AM dye based fluorescence assayy; format: cell-based
[11] = target: T2, Transient receptor potential cation channel subfamily A member 1; assay: Antagonist activity at human TRPA1 expressed in HEK293 cells assessed as increase in calcium influx at 100 uM incubated for 10 mins prior to CA addition by Fluo-4-AM dye based fluorescence assay relative to CA; format: cell-based; parameters: scale not given: the % may be the effect or the level left
Method in brief: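 hTRPA1-HEK293 cells loaded with Fluo-4AM (2 µM). Compound pre-incubated 10 min, then cinnamaldehyde standard agonist added. FlexStation read, ex 485/em 538 nm. ΔRFU normalized to the CA response set at 100 % after DMSO vehicle subtraction. N = 3. logIC50 taken from dose-response fits.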

[12] = target: T1, Transient receptor potential cation channel subfamily M member 8; assay: Antagonist activity at human TRPM8 expressed in HEK293 cells assessed as increase in calcium influx at 100 uM incubated for 10 mins prior to WS5 challenge by Fluo-4-AM dye based fluorescence assay relative to WS5; format: cell-based; parameters: scale not given: the % may be the effect or the level left; method in brief: as §2
Target sequence in this assay (Q7Z2W7 whole entry, looked up): as above

[13] = target: T1, Transient receptor potential cation channel subfamily M member 8; assay: Agonist activity at human TRPM8 expressed in HEK293 cells assessed as increase in calcium influx at 30 uM by Fluo-4-AM dye based fluorescence assay relative to calcimycin; format: cell-based; method in brief: as §1
Target sequence in this assay (Q7Z2W7 whole entry, looked up): as above

[14] = target: T1, Transient receptor potential cation channel subfamily M member 8; assay: Antagonist activity at human TRPM8 expressed in HEK293 cells assessed as inhibition in WS5-induced increase in calcium influx incubated for 10 mins prior to WS5 challenge by Fluo-4-AM dye based fluorescence assay; format: cell-based; method in brief: as §2
Target sequence in this assay (Q7Z2W7 whole entry): as the sequence (Q7Z2W7 whole entry, looked up) above

[15] = system: Transient receptor potential cation channel subfamily A member 1 (Homo sapiens), O75762 [F909A]; assay: Agonist activity at human TRPA1 Phe909Ala mutant expressed in HEK293 cells assessed as Ca2+ influx at 10 uM by fluorescence assay; format: cell-based; method in brief: as §3
[16] = system: Transient receptor potential cation channel subfamily A member 1 (Homo sapiens), O75762 [F944A]; assay: Agonist activity at human TRPA1 Phe944Ala mutant expressed in HEK293 cells assessed as Ca2+ influx at 10 uM by fluorescence assay; format: cell-based; method in brief: as §3

Chain of Transient receptor potential cation channel subfamily A member 1 (Homo sapiens), O75762 [F944A] (O75762 whole entry F944A): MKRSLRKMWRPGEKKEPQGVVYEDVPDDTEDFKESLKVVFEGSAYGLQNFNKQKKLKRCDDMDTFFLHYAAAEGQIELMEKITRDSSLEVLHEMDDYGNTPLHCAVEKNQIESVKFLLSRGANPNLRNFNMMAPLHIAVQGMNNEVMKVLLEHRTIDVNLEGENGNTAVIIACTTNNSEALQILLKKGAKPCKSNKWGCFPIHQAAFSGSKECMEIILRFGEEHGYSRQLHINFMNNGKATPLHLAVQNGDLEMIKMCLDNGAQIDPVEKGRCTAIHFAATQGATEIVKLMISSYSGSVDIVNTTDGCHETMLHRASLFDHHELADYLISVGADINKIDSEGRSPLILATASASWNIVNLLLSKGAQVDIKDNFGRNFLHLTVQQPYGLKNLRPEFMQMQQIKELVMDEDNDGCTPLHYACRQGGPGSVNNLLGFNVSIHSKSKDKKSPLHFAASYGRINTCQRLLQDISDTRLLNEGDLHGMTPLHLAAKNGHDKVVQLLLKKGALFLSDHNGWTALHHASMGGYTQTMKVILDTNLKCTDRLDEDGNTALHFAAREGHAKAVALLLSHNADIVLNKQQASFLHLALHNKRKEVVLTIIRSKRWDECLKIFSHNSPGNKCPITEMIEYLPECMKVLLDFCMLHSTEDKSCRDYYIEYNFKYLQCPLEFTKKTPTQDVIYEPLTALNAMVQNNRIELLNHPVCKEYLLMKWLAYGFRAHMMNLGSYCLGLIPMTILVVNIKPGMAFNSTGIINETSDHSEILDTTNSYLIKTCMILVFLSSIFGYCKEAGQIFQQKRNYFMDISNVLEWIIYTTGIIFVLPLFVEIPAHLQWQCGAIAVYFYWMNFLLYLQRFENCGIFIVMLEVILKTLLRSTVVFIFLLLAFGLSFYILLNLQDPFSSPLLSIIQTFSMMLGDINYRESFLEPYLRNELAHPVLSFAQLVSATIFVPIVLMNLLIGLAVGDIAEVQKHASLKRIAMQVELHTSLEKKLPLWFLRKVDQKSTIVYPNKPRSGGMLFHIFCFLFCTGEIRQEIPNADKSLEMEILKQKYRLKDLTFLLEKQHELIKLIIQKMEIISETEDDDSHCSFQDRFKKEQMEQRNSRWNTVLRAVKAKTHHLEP
Chain of Transient receptor potential cation channel subfamily A member 1 (Homo sapiens), O75762 [F909A] (O75762 whole entry F909A): as the sequence (O75762 whole entry F944A) above, with F909A, A944F counted along it
T2 sequence (O75762 whole entry): as the sequence (O75762 whole entry F944A) above, with A944F counted along it

Compound | pKa [1] | Activity [2] | Activity [3] | Activity [4] | EC50 [6] | Activity [9] | Activity [11] | Activity [13] | also measured
O=C(/C=C/c1ccc(O)c(O)c1)Nc1ccccc1C(=O)O | 3.5 | inactive | – | – | – | – | – | – | –
COC(=O)c1ccccc1NC(=O)/C=C/c1ccc(Cl)cc1 | 13.8 | – | 45% | 70% | – | – | – | – | –
COC(=O)c1ccccc1NC(=O)/C=C/c1ccc(C(F)(F)F)cc1 | 13.7 | – | 29% | 81% | – | – | – | – | –
NC(=O)c1cccc(-c2cccc(OC(=O)NC3CCCCC3)c2)c1 [URB-597] | – | – | – | – | 0.1 µM | – | – | – | Activity [5]: Active
COC(=O)c1ccccc1NC(=O)/C=C/c1ccc(OC(C)=O)c(OC(C)=O)c1 | 13.6 | – | 12% | 102% | – | – | – | – | –
CN(C)c1ccc(/C=C/C(=O)Nc2ccccc2C(=O)O)cc1 | 3.5 | inactive | – | – | – | – | – | – | –
Cc1ccc(C(C)C)cc1O [CARVACROL] | – | – | – | – | 17 µM | – | – | – | Activity [7]: inactive; Activity [8]: inactive
COC(=O)c1ccccc1NC(=O)/C=C/c1ccc(N(C)C)cc1 | 4.8 | – | 27% | 86% | – | – | – | – | –
COc1ccc(/C=C/C(=O)Nc2ccccc2C(=O)O)cc1 | 3.5 | inactive | – | – | 49 µM | 27% | 19% | inactive | IC50 [10]: 12 µM; Activity [7]: Active; Activity [12]: 68%; Activity [8]: inactive
COC(=O)c1ccccc1NC(=O)/C=C/c1ccc(OC(C)=O)cc1 | 13.8 | – | 10% | 84% | – | – | – | – | –
COc1ccccc1/C=C/C(=O)Nc1ccccc1C(=O)O | 3.4 | inactive | – | – | 75 µM | 33% | 14% | inactive | IC50 [10]: 51 µM; IC50 [14]: 41 µM; Activity [12]: 32%
COC(=O)c1ccccc1NC(=O)/C=C/c1ccccc1Cl | 13.7 | – | 29% | 53% | – | – | – | – | –
COC(=O)c1ccccc1NC(=O)/C=C/c1ccc([N+](=O)[O-])cc1 | 13.6 | – | – | – | – | – | – | – | –
C/C(=C\c1ccccc1)C(=O)Nc1ccccc1C(=O)O | 3.5 | inactive | – | – | 133 µM | 33% | 29% | inactive | IC50 [14]: 27 µM; Activity [7]: Active; Activity [12]: 28%; Activity [8]: inactive
COc1ccc(CCC(=O)Nc2ccccc2C(=O)O)cc1 | 3.5 | inactive | – | – | – | 6% | 74% | inactive | Activity [12]: 57%
CCCCCc1ccc(/C=C/C(=O)Nc2ccccc2C(=O)O)cc1 | – | – | – | – | 28 µM | – | – | – | Activity [15]: Active; Activity [7]: Active; Activity [8]: Active; Activity [16]: inactive
O=C(Nc1ccccc1C(=O)O)/C(=C/c1ccccc1)c1ccccc1 | 3.4 | 34% | – | – | 11 µM | 66% | 22% | 14% | Activity [15]: Active
COc1ccc(/C=C/C(=O)Nc2ccccc2C(=O)O)cc1OC | 3.5 | inactive | – | – | – | 6% | 56% | inactive | IC50 [10]: 126 µM; Activity [12]: 65%
